Assay outcomes: PubChem, Johns Hopkins Ion Channel Center
This is a sample that favours compounds with a hit; in the whole collection about 2.3% have one here.
TRPC4 block = inhibitors of mouse TRPC4 channel; B-score at 10 µM; Q9QUQ5; HEK293 TRPC4beta/mu-opioid, DAMGO-evoked Fluo4 calcium flux; hits give low values; hit rate 0.39% among 300,000;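 active = B-score over 3 SD under the library average, no early fluorescence shift, positive overall ratio signal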
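Material: HEK293 cells with stable TRPC4beta plus mu-opioid receptor expression / Probe or stimulus: DAMGO in two steps, submaximal then maximal / Compound: single concentration per test compound / Technique: kinetic Fluo4 fluorescence imaging of calcium influx / Read-out: per-well B score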
TRPC4 act = TRPC4 (mouse) channel activation. Q9QUQ5. HEK293 TRPC4beta/mu-opioid, Fluo4 calcium fluorescence; hits give high values. B-score at 10 µM. hit rate 0.49% among 310,000;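 active = B-score above 5 SD of library B-scores, and initial fluorescence ratio not above library mean plus 5 SD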;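 also: positive B-score marks a calcium rise read as TRPC4 activation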
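Incubation: 45 min room-temperature Fluo4 loading, 110 s read / System: HEK293 cells stably co-expressing mouse TRPC4beta and mu-opioid receptor / Signal: Fluo4 fluorescence, kinetic / Control set: buffer (low) and maximal DAMGO (high) / Measure: integrated baseline-normalised fluorescence ratio, converted to per-well B score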
TRPC4 PAM = TRPC4 (mouse) allosteric potentiation; B-score at 10 µM; hit rate 0.42% among 310,000; Q9QUQ5; AID 2227; HEK293 TRPC4beta/mu-opioid, DAMGO EC20, Fluo-4 Ca2+ flux; hits give high values;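 active = B-score of calcium response area above 5 SD of library B-scores, with initial fluorescence ratio within 5 SD of library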;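 also: B-score of integrated fluorescence ratio over time as area under calcium response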
TRPC6 act = activators of mouse TRPC6 channel | B-score at 10 µM | hit rate 0.13% among 310,000 | HEK293-TRPC6 membrane potential dye fluorescence; hits give high values | Q61143;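 active = B-score of the integrated fluorescence ratio above library mean plus 3 SD, and starting fluorescence ratio within library mean plus 5 SD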;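 also: higher score means more depolarization so channel activation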
Target sequence (Q61143 whole entry, looked up): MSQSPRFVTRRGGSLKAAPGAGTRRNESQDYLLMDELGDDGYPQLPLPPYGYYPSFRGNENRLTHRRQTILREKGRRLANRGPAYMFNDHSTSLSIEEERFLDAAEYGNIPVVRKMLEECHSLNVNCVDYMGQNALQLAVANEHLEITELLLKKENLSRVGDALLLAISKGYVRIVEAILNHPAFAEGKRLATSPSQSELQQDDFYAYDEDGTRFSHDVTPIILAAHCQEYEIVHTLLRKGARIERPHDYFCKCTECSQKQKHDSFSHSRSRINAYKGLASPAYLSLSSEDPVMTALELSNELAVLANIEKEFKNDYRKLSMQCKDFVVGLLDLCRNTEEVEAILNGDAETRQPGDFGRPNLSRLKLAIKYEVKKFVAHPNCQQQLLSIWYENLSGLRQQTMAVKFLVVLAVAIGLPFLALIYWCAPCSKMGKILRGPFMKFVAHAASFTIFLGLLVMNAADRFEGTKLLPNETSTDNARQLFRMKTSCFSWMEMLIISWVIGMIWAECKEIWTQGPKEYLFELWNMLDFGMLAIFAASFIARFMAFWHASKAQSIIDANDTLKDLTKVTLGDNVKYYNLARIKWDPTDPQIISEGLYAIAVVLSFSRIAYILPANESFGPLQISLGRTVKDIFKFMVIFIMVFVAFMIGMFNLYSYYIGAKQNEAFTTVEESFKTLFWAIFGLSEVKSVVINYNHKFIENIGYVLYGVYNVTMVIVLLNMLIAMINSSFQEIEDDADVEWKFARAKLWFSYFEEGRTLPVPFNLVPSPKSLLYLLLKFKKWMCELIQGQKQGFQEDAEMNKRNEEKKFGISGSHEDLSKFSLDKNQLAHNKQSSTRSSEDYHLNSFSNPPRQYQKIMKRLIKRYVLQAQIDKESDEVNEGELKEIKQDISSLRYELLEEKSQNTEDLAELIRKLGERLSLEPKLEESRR
TRPC6 inhibitor = inhibitors of mouse TRPC6 channel | B-score at 10 µM | HEK293-TRPC6, membrane potential dye, ACh-evoked depolarization; hits give low values | AID 2553 | hit rate 1.1% among 310,000;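 active = B-score under library mean minus 3 SD, initial fluorescence not abnormally high, positive integrated signal ratio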;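 also: B-score derived from integrated fluorescence ratio over the kinetic read; more negative B-score means stronger inhibition of depolarization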
TRPC4 sel inh 2 = mouse TRPC4 off-target activity of TRPC6 inhibitors, second screen; hit rate 42% among 920; shares compounds with TRPC6 inhibitor; HEK293 TRPC4/MOR, membrane potential dye fluorescence; channel activated by saturating DAMGO dose; inhibition, % at 10 µM;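 active = compounds whose fluorescence signal differed from control wells by over 3 SD, either direction, in both duplicate plates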
TRPC4 spec = mouse TRPC4 off-target activity of TRPC6 inhibitors | shares compounds with TRPC6 inhibitor | AID 2777 | HEK293 TRPC4/mu-opioid, membrane potential fluorescence | activity change, negative = inhibition, % at 10 µM | hit rate 61% among 920;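 active = rise or fall in signal beyond 3 SD of buffer-only wells in both replicate plates, either sign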;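 also: integrated kinetic ratio of fluorescence range over baseline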
HEK293 MPD ctr 2-1 = second check of TRPC6 inhibitor effects in parental HEK293 cells; signal change vs control, % at 10 µM; parental HEK293 membrane potential dye fluorescence; maximal acetylcholine challenge after compound addition; hit rate 31% among 920; shares compounds with TRPC6 inhibitor;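 active = membrane potential signal moving either way by over 3 SD of the maximum-effect control, in both duplicate plates, meaning non-specific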
HEK293 MPD ctr-1 = counter-screen for TRPC6 inhibitors: effect in parental HEK293 cells; shares compounds with TRPC6 inhibitor; parental HEK293 membrane potential dye fluorescence; AID 2780; hit rate 60% among 920; membrane potential signal change, % at 10 µM;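 active = membrane potential signal shifting up or down by more than 3 SD of buffer-only wells, on both duplicate plates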
HEK293 MPD ctr-2 = checks TRPC6 modulator effects in parental HEK293 cells | shares compounds with TRPC6 inhibitor | membrane potential dye fluorescence | membrane potential signal change, % at 10 µM | hit rate 51% among 2,400;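 active = membrane potential signal moves up or down beyond 5 SD from buffer-only wells, on both duplicate plates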
HEK293 MPD ctr 2-2 = second counter-screen for TRPC6 modulators: effect in parental HEK293 cells. shares compounds with TRPC6 inhibitor. membrane potential dye fluorescence; after compound, maximal acetylcholine stimulation. inhibition, % at 10 µM. hit rate 14% among 2,400. AID 488926;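 active = membrane potential signal drops by more than 5 SD from the mean control signal, in both duplicate plates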;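 also: plate controls were acetylcholine ECmax control wells for no effect and buffer only wells for full effect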
TRPC4 ctr mod = mouse TRPC4 off-target activity of TRPC6 modulators; HEK293 TRPC4/mu-opioid, membrane potential fluorescence; percent change from control (negative = decrease, positive = increase), % at 10 µM; hit rate 69% among 2,400; shares compounds with TRPC6 inhibitor;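 active = membrane potential signal moved up or down beyond 5 SD of buffer control wells, in both duplicate plates, actives on both sides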;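 also: plate controls were assay buffer wells for no effect and DAMGO maximal-effect wells for full effect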
TRPC4/MOR inh 2 = second selectivity test of TRPC6 modulators against mouse TRPC4. shares compounds with TRPC6 inhibitor. HEK293 TRPC4/mu-opioid, membrane potential dye fluorescence; stimulated with maximal-effect DAMGO. inhibition, % at 10 µM. hit rate 55% among 2,400. AID 488928;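 active = drop in membrane potential signal beyond 5 SD of the control wells in both duplicate plates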;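 also: TRPC4 counter screen for TRPC6 hits run under conditions tuned for TRPC6 not TRPC4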
TRPC6 inh conf = mouse TRPC6 inhibitor confirmation; HEK293-TRPC6, membrane potential dye, ACh-evoked depolarization; hit rate 43% among 3,300; inhibition, % at 10 µM; shares compounds with TRPC6 inhibitor;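 active = fluorescence ratio falls more than 5 SD below the full-stimulation control mean, in both duplicate runs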;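 also: integrated fluorescence ratio of peak minus minimum over baseline after agonist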
TRPC6 act confirm = mouse TRPC6 activator confirmation | shares compounds with TRPC6 inhibitor | HEK293-TRPC6 membrane potential dye fluorescence, FDSS | activation, % at 10 µM | hit rate 11% among 2,800 | AID 488961;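 active = ratio signal rise beyond 5 SD above unstimulated control wells' mean, seen in both duplicate runs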;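 also: plate controls were buffer EC0 wells for no effect and acetylcholine ECmax response for full effect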
Active calls of the source: *; i = inactive; . = no result shown; + = active, no number.

SMILES	TRPC4 block	TRPC4 act	TRPC4 PAM	TRPC6 act	TRPC6 inhibitor	HEK293 MPD ctr-2	HEK293 MPD ctr 2-2	TRPC4 ctr mod	TRPC4/MOR inh 2	TRPC6 inh conf	TRPC6 act confirm	others
CCOC(=O)c1nc2cc3n(c(C)c-2c1C)C(C)C(C)=C3C (centres undefined)	i	i	i	i	-8.05*	.	.	.	.	i	i	TRPC4 sel inh 2=69.5%*;TRPC4 spec=7.3%*;HEK293 MPD ctr 2-1=-192.0%*;HEK293 MPD ctr-1=i
Fc1ccccc1-c1nc(NCCCN2CCOCC2)c2ccccc2n1	i	i	i	i	-5.09*	-271.5%*	i	-47.0%*	55.0%*	51.5%*	i
Cc1cccc(-n2nnnc2SCC(=O)Nc2ccc(N3CCN(C)CC3)cc2)c1	i	i	i	i	-5.68*	i	i	i	54.0%*	i	i
Cc1ccc(CNC(=O)C2CCCN(c3nn4c(=O)cc(C)nc4s3)C2)cc1 (centres undefined)	i	i	i	i	i	.	.	.	.	.	.
CC12CNCC(C)(CN(C(c3ccccc3)c3ccccc3)C1)C2	i	i	i	i	-5.6*	181.5%*	i	76.5%*	90.0%*	i	.
N#Cc1c2n(c(=S)n(-c3ccccn3)c1=O)CCCCC2	i	i	i	i	i	.	.	.	.	.	.
COc1ccc(CCn2c(=N)c(C(=O)NCCN3CCOCC3)cc3c(=O)n4cccc(C)c4nc32)cc1OC	i	i	i	i	i	.	.	.	.	.	.
CS(=O)(=O)Oc1ccc(Br)cc1/C=C1/N=C(c2ccco2)OC1=O	i	i	i	i	i	.	.	.	.	.	.
Cc1ccc(C(=O)N2CCN(S(=O)(=O)c3ccc(C)cc3)CC2)cc1	i	i	i	i	-5.13*	i	i	i	i	79.0%*	.
COc1ccc(-c2ccc(SCC(=O)N3CC(=O)Nc4ccccc43)nn2)cc1	i	i	i	i	i	.	.	.	.	.	.
Cc1ccc(-c2nnc3ccc(SCC(=O)Nc4cc(C)on4)nn23)cc1	i	i	i	i	i	.	.	.	.	.	.
CC1(C)CC(=O)C2=C(C1)NC1=C(C(=O)c3ccccc31)C2c1cc([N+](=O)[O-])ccc1O (centres undefined)	i	i	i	i	-5.41*	i	i	-13.0%*	66.5%*	42.0%*	i
COc1cccc(C2=Nc3cccc4cccc(c34)N2)c1	i	i	i	i	-8.12*	-94.0%*	i	-26.0%*	74.5%*	52.5%*	i
c1ccc2c(NCC3CCCO3)nc(N3CCCCC3)nc2c1 (centres undefined)	i	i	i	i	i	.	.	.	.	.	.
COc1cccc(Nc2nc(NCCO)c3ccccc3n2)c1	i	i	i	i	-10.8*	.	.	.	.	90.1%*	i	TRPC4 sel inh 2=40.0%*;TRPC4 spec=-21.7%*;HEK293 MPD ctr 2-1=27.0%*;HEK293 MPD ctr-1=-237.0%*
CN(CCNC(=O)C1CCN(c2ncnc3c2nc2n3CCCCC2)CC1)Cc1ccccc1	i	i	i	i	i	.	.	.	.	.	.
CCCCS/C(=C(/C#N)C(N)=O)c1cc2c([nH]1)CCCC2	i	i	i	i	-5.71*	i	i	11.0%*	i	54.5%*	i
Cn1cccc1C(=O)NNC(=O)COc1ccccc1F	i	i	i	i	i	.	.	.	.	.	.
CCOc1ccc(NC(C)c2cc(Cl)ccc2O)cc1 (centres undefined)	i	i	i	i	-5.19*	i	i	-15.0%*	37.5%*	i	i
O=C(NNc1cc(N2CCOCC2)nc(N2CCOCC2)n1)c1ccc(Cl)cc1Cl	i	i	i	i	i	.	.	.	.	.	.
COc1ccc(-c2cc(C(=O)Nc3cc(C)on3)c3ccccc3n2)c(OC)c1	i	i	i	i	i	.	.	.	.	.	.
Clc1ccc(C(c2ccccc2)N2CCNCC2)cc1 (centres undefined)	i	i	i	i	-7.79*	.	.	.	.	i	i	TRPC4 sel inh 2=61.0%*;TRPC4 spec=i;HEK293 MPD ctr 2-1=i;HEK293 MPD ctr-1=i
CS(=O)(=O)N1CCN(C2C3CC4CC(C3)CC2C4)CC1 (centres undefined)	i	i	i	i	i	.	.	.	.	.	.
CC(C)CN1CCC(=O)N([C@H](CO)Cc2ccccc2)CC1	i	i	i	i	i	.	.	.	.	.	.
Cc1cc(C)n2[nH]c(=O)c(N=Nc3cccc(Cl)c3)c2n1	i	i	i	i	-7.5*	-198.5%*	65.0%*	-28.0%*	37.0%*	46.5%*	i
SMILES	TRPC4 block	TRPC4 act	TRPC4 PAM	TRPC6 act	TRPC6 inhibitor	HEK293 MPD ctr-2	HEK293 MPD ctr 2-2	TRPC4 ctr mod	TRPC4/MOR inh 2	TRPC6 inh conf	TRPC6 act confirm	others
CC1CCN(Cc2c(C(=O)N/N=C/c3cc(Cl)ccc3O)nnn2-c2nonc2N)CC1	i	i	i	i	-5.52*	i	i	i	i	i	i
O=C(Nc1ccc(Cl)cc1)ON=C1CCCC1	i	i	i	i	i	.	.	.	.	.	.
CC(=O)c1ccc(NC(=O)CNCC(c2ccccc2)N(C)C)cc1 (centres undefined)	i	i	i	i	i	.	.	.	.	.	.
CN(C)c1ccc(/C=C(/C(=O)c2ccc(Cl)cc2Cl)n2cncn2)cc1	i	52*	i	49.3*	-6.37*	+	+	266.5%*	i	i	487.0%*
COc1cc(/C=N/NC(=O)c2ccncc2)ccc1OCc1cnc(Cl)s1	i	i	i	i	i	.	.	.	.	.	.
CCc1c(C)c(C#N)c2nc3ccccc3n2c1NC	i	i	i	i	i	.	.	.	.	.	.
COc1ccc(Nc2nc(NCC3CCCO3)c3ccccc3n2)c(OC)c1 (centres undefined)	-6*	i	i	i	-9.85*	.	.	.	.	75.5%*	i	TRPC4 sel inh 2=47.5%*;TRPC4 spec=-15.6%*;HEK293 MPD ctr 2-1=i;HEK293 MPD ctr-1=-223.0%*
